Values joined by “and” are separate entries in the source; they are usually repeats but may differ in a detail not shown here. Equal entries are not always repeated.
Tested on: HEK-293T
Assay: Multiplex assay against HEK293T
Type: toxicity, cell-based
Settings: human, number of replicates 2
Method in brief: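 Per cents of healthy-nucleus cells form the tubulin, mitochondrial-mass and membrane-permeability phenotype values. Live cells were stained at seeding with Hoechst33342, BioTracker Green Microtubule Cytoskeleton Dye, MitoTracker Red and Annexin V Alexa Fluor 680. After compound addition they were imaged on a CQ1 microscope at 37°C and 5% CO2, and CellPathfinder machine-learning gating split them into Hoechst high-intensity objects or normal cells, normal cells into healthy, pyknosed or fragmented nuclei, and pyknosed cells into mitotic or apoptotic.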

[1] = 12 h, 1 µM, compound concentration 1 uM
[2] = 12 h, 10 µM, compound concentration 10 uM
[3] = 24 h, 1 µM, compound concentration 1 uM
[4] = 24 h, 10 µM, compound concentration 10 uM
[5] = 48 h, 1 µM, compound concentration 1 uM
[6] = 48 h, 10 µM, compound concentration 10 uM

## Cn1cc(-c2ccc(-c3cncc(Cl)c3N3CCC4(CCNC4=O)CC3)cc2)cn1
[1]
  Population Apoptotic (%): 62% and 39%
  Population Fragmented Nuclei (%): 2% and 4%
  Population Healthy Nuclei (%): 90% and 84%
  Population Hoechst High Intensity Objects (%): 6% and 5%
  Population Membrane Permeable-Phenotype (%): 5% and 4%
  Population Mitochondria Different-Phenotype (%): 14% and 18%
  Population Mitotic Cells (%): 37% and 60%
  Population Normal (%): 93% and 94%
  Population Pyknosed Nuclei (%): 6% and 11%
  Population Tubulin-Different-Phenotype (%): 58% and 67%
  Total Cell Count: 574 and 615
[2]
  Population Apoptotic (%): 41% and 49%
  Population Fragmented Nuclei (%): 2% and 3%
  Population Healthy Nuclei (%): 87% and 86%
  Population Hoechst High Intensity Objects (%): 7%
  Population Membrane Permeable-Phenotype (%): 5% and 6%
  Population Mitochondria Different-Phenotype (%): 40% and 35%
  Population Mitotic Cells (%): 58% and 50%
  Population Normal (%): 92%
  Population Pyknosed Nuclei (%): 10%
  Population Tubulin-Different-Phenotype (%): 98% and 95%
  Total Cell Count: 600 and 554
[3]
  Population Apoptotic (%): 36% and 51%
  Population Fragmented Nuclei (%): 6% and 9%
  Population Healthy Nuclei (%): 86% and 85%
  Population Hoechst High Intensity Objects (%): 9% and 10%
  Population Membrane Permeable-Phenotype (%): 3%
  Population Mitochondria Different-Phenotype (%): 8% and 7%
  Population Mitotic Cells (%): 63% and 48%
  Population Normal (%): 90% and 89%
  Population Pyknosed Nuclei (%): 7% and 5%
  Population Tubulin-Different-Phenotype (%): 53%
  Total Cell Count: 822 and 828
[4]
  Population Apoptotic (%): 43% and 49%
  Population Fragmented Nuclei (%): 5%
  Population Healthy Nuclei (%): 85% and 84%
  Population Hoechst High Intensity Objects (%): 5% and 9%
  Population Membrane Permeable-Phenotype (%): 6% and 5%
  Population Mitochondria Different-Phenotype (%): 34% and 30%
  Population Mitotic Cells (%): 56% and 50%
  Population Normal (%): 94% and 90%
  Population Pyknosed Nuclei (%): 9% and 10%
  Population Tubulin-Different-Phenotype (%): 95% and 94%
  Total Cell Count: 684 and 624
[5]
  Population Apoptotic (%): 31% and 36%
  Population Fragmented Nuclei (%): 16% and 14%
  Population Healthy Nuclei (%): 80% and 82%
  Population Hoechst High Intensity Objects (%): 16% and 14%
  Population Membrane Permeable-Phenotype (%): 5% and 4%
  Population Mitochondria Different-Phenotype (%): 2%
  Population Mitotic Cells (%): 68% and 63%
  Population Normal (%): 83% and 85%
  Population Pyknosed Nuclei (%): 2% and 3%
  Population Tubulin-Different-Phenotype (%): 42% and 49%
  Total Cell Count: 1341 and 1209
[6]
  Population Apoptotic (%): 55% and 50%
  Population Fragmented Nuclei (%): 8% and 7%
  Population Healthy Nuclei (%): 84% and 83%
  Population Hoechst High Intensity Objects (%): 10%
  Population Membrane Permeable-Phenotype (%): 8%
  Population Mitochondria Different-Phenotype (%): 15% and 18%
  Population Mitotic Cells (%): 45% and 49%
  Population Normal (%): 89%
  Population Pyknosed Nuclei (%): 6% and 8%
  Population Tubulin-Different-Phenotype (%): 87% and 85%
  Total Cell Count: 1065 and 859

## C=CC(=O)Nc1cccc(C)c1Nc1ncc2cc(-c3c(Cl)c(OC)cc(OC)c3Cl)ccc2n1
[1]
  Population Apoptotic (%): 39% and 35%
  Population Fragmented Nuclei (%): 3%
  Population Healthy Nuclei (%): 87%
  Population Hoechst High Intensity Objects (%): 7% and 5%
  Population Membrane Permeable-Phenotype (%): 2% and 1%
  Population Mitochondria Different-Phenotype (%): 16% and 12%
  Population Mitotic Cells (%): 60% and 64%
  Population Normal (%): 92% and 94%
  Population Pyknosed Nuclei (%): 8% and 9%
  Population Tubulin-Different-Phenotype (%): 40% and 41%
  Total Cell Count: 760 and 929
[2]
  Population Apoptotic (%): 71% and 67%
  Population Fragmented Nuclei (%): 4%
  Population Healthy Nuclei (%): 71% and 77%
  Population Hoechst High Intensity Objects (%): 20% and 14%
  Population Membrane Permeable-Phenotype (%): 2% and 3%
  Population Mitochondria Different-Phenotype (%): 42% and 39%
  Population Mitotic Cells (%): 28% and 32%
  Population Normal (%): 79% and 85%
  Population Pyknosed Nuclei (%): 24% and 18%
  Population Tubulin-Different-Phenotype (%): 55% and 47%
  Total Cell Count: 374 and 381
[3]
  Population Apoptotic (%): 35% and 39%
  Population Fragmented Nuclei (%): 6% and 4%
  Population Healthy Nuclei (%): 85% and 88%
  Population Hoechst High Intensity Objects (%): 5% and 7%
  Population Membrane Permeable-Phenotype (%): 1% and 0%
  Population Mitochondria Different-Phenotype (%): 4% and 6%
  Population Mitotic Cells (%): 64% and 60%
  Population Normal (%): 94% and 92%
  Population Pyknosed Nuclei (%): 7%
  Population Tubulin-Different-Phenotype (%): 26% and 25%
  Total Cell Count: 1252 and 1297
[4]
  Population Apoptotic (%): 70% and 60%
  Population Fragmented Nuclei (%): 5% and 3%
  Population Healthy Nuclei (%): 71% and 77%
  Population Hoechst High Intensity Objects (%): 17% and 11%
  Population Membrane Permeable-Phenotype (%): 2% and 0%
  Population Mitochondria Different-Phenotype (%): 32% and 24%
  Population Mitotic Cells (%): 29% and 40%
  Population Normal (%): 83% and 88%
  Population Pyknosed Nuclei (%): 23% and 18%
  Population Tubulin-Different-Phenotype (%): 32% and 29%
  Total Cell Count: 453 and 428
[5]
  Population Apoptotic (%): 12%
  Population Fragmented Nuclei (%): 12% and 9%
  Population Healthy Nuclei (%): 84% and 87%
  Population Hoechst High Intensity Objects (%): 8% and 11%
  Population Membrane Permeable-Phenotype (%): 5% and 2%
  Population Mitochondria Different-Phenotype (%): 0% and 1%
  Population Mitotic Cells (%): 87%
  Population Normal (%): 91% and 88%
  Population Pyknosed Nuclei (%): 2% and 3%
  Population Tubulin-Different-Phenotype (%): 10% and 15%
  Total Cell Count: 3082 and 2641
[6]
  Population Apoptotic (%): 50% and 52%
  Population Fragmented Nuclei (%): 5% and 3%
  Population Healthy Nuclei (%): 84% and 85%
  Population Hoechst High Intensity Objects (%): 11% and 8%
  Population Membrane Permeable-Phenotype (%): 1%
  Population Mitochondria Different-Phenotype (%): 8% and 9%
  Population Mitotic Cells (%): 50% and 47%
  Population Normal (%): 88% and 91%
  Population Pyknosed Nuclei (%): 9% and 11%
  Population Tubulin-Different-Phenotype (%): 12%
  Total Cell Count: 751 and 603

Reference: ChEMBL document CHEMBL5303300, “EUbOPEN Chemogenomics Library - Multiplex” (2023)
